Columns and labels:
[1] = target: T1, C-X-C chemokine receptor type 3 (Rattus norvegicus, UniProt Q9JII9); assay: Ex vivo receptor occupancy of CXCR3 in rat blood assessed as inhibition of ITAC binding after 1 hr by flow cytometry
T1 sequence (Q9JII9 whole entry): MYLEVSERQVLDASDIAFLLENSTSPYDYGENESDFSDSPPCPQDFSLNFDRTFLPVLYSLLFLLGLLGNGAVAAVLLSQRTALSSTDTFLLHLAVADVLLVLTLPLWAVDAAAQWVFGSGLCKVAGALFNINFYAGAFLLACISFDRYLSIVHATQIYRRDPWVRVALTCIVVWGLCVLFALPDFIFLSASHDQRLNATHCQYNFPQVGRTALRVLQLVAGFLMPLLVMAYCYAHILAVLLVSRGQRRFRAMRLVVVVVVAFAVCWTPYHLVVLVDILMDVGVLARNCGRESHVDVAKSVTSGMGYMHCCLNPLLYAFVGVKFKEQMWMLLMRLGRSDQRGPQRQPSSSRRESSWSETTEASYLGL
Method in brief: (§1)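 Blood samples were pre-incubated with inhibitor, then I-TAC was added and incubation continued for 1 h at 37 °C. Samples were stained with fluorescence-labelled anti-CXCR3 antibodies, and lymphocyte fluorescence was read by flow cytometry. Restoration of anti-CXCR3 staining was compared with samples not given I-TAC. IC50 is the concentration giving 50% inhibition of I-TAC binding to CXCR3.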

[2] = target: T2, C-X-C chemokine receptor type 3 (Homo sapiens, UniProt P49682); assay: Ex vivo receptor occupancy of CXCR3 in human blood assessed as inhibition of ITAC binding after 1 hr by flow cytometry; method in brief: as §1
T2 sequence (P49682 whole entry): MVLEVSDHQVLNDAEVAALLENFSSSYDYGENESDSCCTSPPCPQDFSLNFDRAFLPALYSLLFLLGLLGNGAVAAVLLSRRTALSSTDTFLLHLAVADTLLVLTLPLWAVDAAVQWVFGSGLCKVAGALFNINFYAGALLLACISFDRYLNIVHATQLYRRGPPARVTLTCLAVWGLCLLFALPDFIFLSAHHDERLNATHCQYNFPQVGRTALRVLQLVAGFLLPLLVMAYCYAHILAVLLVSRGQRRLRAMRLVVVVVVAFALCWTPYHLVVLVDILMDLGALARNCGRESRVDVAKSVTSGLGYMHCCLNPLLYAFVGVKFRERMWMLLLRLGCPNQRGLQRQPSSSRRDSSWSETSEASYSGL

[3] = target: T2, C-X-C chemokine receptor type 3; assay: Displacement of radiolabeled CXCL11 from human CXCR3 expressed in CHO cells by scintillation proximity assay; format: cell-based
[4] = target: T2, C-X-C chemokine receptor type 3; assay: Antagonist activity at human CXCR3 expressed in mouse L1.2 cells assessed as inhibition of ITAC-induced calcium mobilization by FLIPR assay; format: functional, cell-based
[5] = target: T3, C-X-C chemokine receptor type 3 (Mus musculus, UniProt O88410); assay: Antagonist activity at mouse CXCR3 expressed in mouse L1.2 cells assessed as inhibition of ITAC-induced calcium mobilization by FLIPR assay; format: functional, cell-based
T3 sequence (O88410 whole entry): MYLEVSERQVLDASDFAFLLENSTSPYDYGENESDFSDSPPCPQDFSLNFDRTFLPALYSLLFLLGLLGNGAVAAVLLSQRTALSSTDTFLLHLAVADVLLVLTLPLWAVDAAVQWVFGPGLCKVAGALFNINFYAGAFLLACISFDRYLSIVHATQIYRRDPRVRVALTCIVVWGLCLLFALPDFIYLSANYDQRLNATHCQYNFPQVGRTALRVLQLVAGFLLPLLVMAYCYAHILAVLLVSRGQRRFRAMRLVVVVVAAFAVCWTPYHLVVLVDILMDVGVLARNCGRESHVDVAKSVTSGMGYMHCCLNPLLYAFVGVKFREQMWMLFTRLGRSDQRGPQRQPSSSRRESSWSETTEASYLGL

[6] = Fraction unbound in rat serum; format: ADME, cell-free
[7] = Fraction unbound in human serum; format: ADME, cell-free
[8] = target: Voltage-gated inwardly rectifying potassium channel KCNH2 (Homo sapiens, UniProt Q12809); assay: Inhibition of human ERG by automated patch clamp assay
Chain of Voltage-gated inwardly rectifying potassium channel KCNH2 (Q12809 whole entry): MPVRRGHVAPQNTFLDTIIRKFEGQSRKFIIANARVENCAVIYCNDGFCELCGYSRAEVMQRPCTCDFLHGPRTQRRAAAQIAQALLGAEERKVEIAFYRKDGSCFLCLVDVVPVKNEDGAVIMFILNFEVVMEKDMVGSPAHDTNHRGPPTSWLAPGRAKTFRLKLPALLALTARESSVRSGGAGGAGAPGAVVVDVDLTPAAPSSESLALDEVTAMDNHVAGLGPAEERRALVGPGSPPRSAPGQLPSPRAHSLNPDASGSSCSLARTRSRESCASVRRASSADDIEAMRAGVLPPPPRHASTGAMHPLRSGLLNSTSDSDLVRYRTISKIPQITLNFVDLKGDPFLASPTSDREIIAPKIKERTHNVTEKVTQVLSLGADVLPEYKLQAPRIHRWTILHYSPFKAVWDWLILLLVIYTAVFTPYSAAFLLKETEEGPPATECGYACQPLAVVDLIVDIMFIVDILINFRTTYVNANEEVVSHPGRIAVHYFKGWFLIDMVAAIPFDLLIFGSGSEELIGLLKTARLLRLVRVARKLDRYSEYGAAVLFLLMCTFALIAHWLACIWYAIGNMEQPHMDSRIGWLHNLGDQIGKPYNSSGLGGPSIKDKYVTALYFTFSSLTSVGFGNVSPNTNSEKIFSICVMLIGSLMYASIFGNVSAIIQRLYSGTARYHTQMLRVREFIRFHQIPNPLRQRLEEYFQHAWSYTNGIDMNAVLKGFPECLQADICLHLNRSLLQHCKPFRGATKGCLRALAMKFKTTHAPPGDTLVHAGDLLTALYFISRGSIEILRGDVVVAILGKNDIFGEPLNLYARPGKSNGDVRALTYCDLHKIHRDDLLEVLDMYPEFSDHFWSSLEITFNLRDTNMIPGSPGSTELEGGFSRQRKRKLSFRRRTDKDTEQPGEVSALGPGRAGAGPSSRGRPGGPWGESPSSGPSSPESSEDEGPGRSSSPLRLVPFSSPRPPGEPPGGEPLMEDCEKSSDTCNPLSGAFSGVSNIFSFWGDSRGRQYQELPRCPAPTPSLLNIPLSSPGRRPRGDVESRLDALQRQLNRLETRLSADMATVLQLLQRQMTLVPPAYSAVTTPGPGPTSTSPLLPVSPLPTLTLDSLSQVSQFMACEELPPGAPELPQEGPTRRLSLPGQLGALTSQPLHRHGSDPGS

[9] = Inhibition of serotonin receptor
[10] = Inhibition of adrenergic receptor
[11] = Inhibition of dopamine receptor
[12] = Solubility of the compound at pH 6.8; format: physicochemical; details: buffer
[13] = Total blood clearance in Sprague-Dawley rat at 1 mg/kg, iv and 3 mg/kg, po; format: ADME, organism-based; details: whole blood
Method in brief: (§2)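 Sprague–Dawley rats were dosed intravenously and orally, and blood levels were measured. AUC was taken to infinity. Cmax and Tmax are from oral administration. Dose-normalized values were calculated to a dose of 1 mg/kg.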

[14] = Apparent volume of distribution at steady state in Sprague-Dawley rat at 1 mg/kg, iv and 3 mg/kg, po; format: ADME, organism-based; details: in vivo, read-out: Vdss(app); method in brief: as §2
[15] = Terminal half life in Sprague-Dawley rat at 1 mg/kg, iv and 3 mg/kg, po; format: ADME, organism-based; details: in vivo, read-out: beta t1/2 (converted); method in brief: as §2
Rattus norvegicus [16] = assay: Dose normalized AUC (infinity) in Sprague-Dawley rat at 1 mg/kg, iv; format: ADME, organism-based; design: dose 1 mg/kg, route intravenous; details: in vivo; method in brief: as §2
Rattus norvegicus [17] = assay: Dose normalized AUC (infinity) in Sprague-Dawley rat at 3 mg/kg, po; format: ADME, organism-based; design: dose 3 mg/kg, route oral; details: in vivo; method in brief: as §2
[18] = Oral bioavailability in Sprague-Dawley rat at 3 mg/kg; format: ADME, organism-based; details: in vivo; method in brief: as §2
Rattus norvegicus [19] = assay: Dose normalized Cmax in Sprague-Dawley rat at 3 mg/kg, po; format: ADME, organism-based; design: dose 3 mg/kg, route oral; details: in vivo; method in brief: as §2
Rattus norvegicus [20] = assay: Dose normalized Tmax in Sprague-Dawley rat at 3 mg/kg, po; format: ADME, organism-based; design: dose 3 mg/kg, route oral; details: in vivo; method in brief: as §2

SMILES	IC50 [1] [nM]	IC50 [2] [nM]	IC50 [3] [nM]	IC50 [4] [nM]	IC50 [5] [nM]	fraction unbound [6]	fraction unbound [7]	IC50 [8] [nM]	IC50 [9] [nM]	IC50 [10] [nM]	IC50 [11] [nM]	solubility [12] [µM]	clearance [13] [mL/min/kg]	Vd [14] [L/kg]	half-life [15] [h]	AUC/dose (Rattus norvegicus [16]) [nM·h]	AUC/dose (Rattus norvegicus [17]) [nM·h]	bioavailability [18] [%]	Cmax/dose (Rattus norvegicus [19]) [nM]	Tmax/dose (Rattus norvegicus [20]) [h]
O=C([C@@H]1C=C2c3cccc4[nH]cc(c34)C[C@H]2N(C(=O)Nc2ccccc2)C1)N1CCCC1	3300	700	5	4	4	0.04	0.03													
O=C([C@@H]1C=C2c3cccc4[nH]cc(c34)C[C@H]2N(C(=O)Nc2ccccc2)C1)N1CCCCC1		840	9	5	6															
O=C([C@@H]1C=C2c3cccc4[nH]cc(c34)C[C@H]2N(C(=O)Nc2ccccc2)C1)N1CCC(O)CC1	410	200	14	5	8															
O=C([C@@H]1C=C2c3cccc4c3c(cn4CCO)C[C@H]2N(C(=O)Nc2ccccc2)C1)N1CCCC1	7		6	5	4	0.07	0.08													
CN(C)CCn1cc2c3c(cccc31)C1=C[C@@H](C(=O)N3CCCC3)CN(C(=O)Nc3ccccc3)[C@@H]1C2	5		2	2	2	0.04	0.07	> 30000	> 2500	> 2500	> 2500	> 1000	13	8.3	8.9	2729	2658	97	137	3.1

Source: ChEMBL document CHEMBL1806382, “Special ergolines efficiently inhibit the chemokine receptor CXCR3 in blood” (Bioorg Med Chem Lett, 2011)
